Only some compounds are listed: those with a hit (about 4.1% of all), similar ones and a draw of the others.
XBP1 UPR activ: adaptive UPR (XBP1) activation; CHO-XBP1 luciferase reporter, IRE1-XBP1 UPR activation, luminescence; percent of tunicamycin response, DMSO as zero; activation, % at 20 µM; actives 0.33% (n = 330,000); AID 463104;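 active means versus positive control, 20 µM dose yields 30% or more activation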;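 further: 100% = tunicamycin at 10 µg/mL and 0% = DMSO only wells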
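Signal: luciferase luminescence; Assay system: CHO-XBP1 luciferase reporter cells; Amount: one thousand reporter cells per well; Dosing: 20 µM single concentration, DMSO 1%; Benchmarks: high control tunicamycin 10 µg/mL final, low control DMSO vehicle only; Schedule: 6 h compound exposure at 37 °C, 5% CO2; Evaluation: percent activation relative to tunicamycin reference.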
UBC13 polyUb: blocks human UBC13 polyubiquitin chain formation; P61088; inhibition, % at 20 µM; TR-FRET; actives 0.47% (n = 330,000); in the data active means inhibition above about 45%, passing the limit was not always enough
Target sequence (P61088 whole entry, looked up): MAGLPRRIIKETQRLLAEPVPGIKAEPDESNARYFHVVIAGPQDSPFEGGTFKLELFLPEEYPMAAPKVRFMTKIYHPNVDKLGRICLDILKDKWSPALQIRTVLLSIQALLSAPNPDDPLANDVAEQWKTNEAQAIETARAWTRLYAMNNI
UPR CHOP act: activators of apoptotic arm of unfolded protein response (CHOP) | CHO-CHOP luciferase reporter, UPR activation, luminescence; percent of tunicamycin response over DMSO baseline | activation, % at 10 µM | actives 0.34% (n = 330,000);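 active means at 10 µM dose, activation of 40% or more, normalized to positive control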;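 further: 100% = tunicamycin at 10 µg/mL and 0% = DMSO alone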
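Test system: CHO CHOP reporter cells. Input: 500 CHO-CHOP cells per well. Medium: F12 with 10% FBS. Technique: luciferase luminescence. Measure: percent activation relative to tunicamycin control. Dosing: 10 µM compound, 0.5% DMSO. Timing: 16-18 h cell attachment, then 6 h compound exposure, 37 °C.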
Apaf-1 inh: human Apaf-1 inhibition. reconstituted apoptosome caspase-3 activity, DEVD-Rh110 fluorescence. actives 0.71% (n = 330,000). inhibition, % at 20 µM; active means inhibition of at least 40% at 20 µM;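 further: plate controls were DMSO wells for no effect and DEVD-CHO caspase inhibitor wells for full effect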
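System: reconstituted apoptosome with Apaf-1, cytochrome c, caspase-9, procaspase-3, dATP; Signal: Rh110 fluorescence intensity; Schedule: 30 min compound preincubation, 50 min activation, room temperature; Reagent: cytochrome c trigger plus (Z-DEVD)2-Rh110 caspase-3 substrate.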
Mdm2-MdmX inh: inhibitors of human Mdm2/MdmX interaction. AID 485346. SaOS-2 split-luciferase Mdm2/MdmX complementation, luminescence. inhibition, % at 8 µM. actives 3% (n = 330,000);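 active means inhibition of at least 50% at 8 µM in the primary screen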
Mdm2-MdmX conf: human Mdm2/MdmX binding inhibition, confirmed; shares compounds with Mdm2-MdmX inh; luminescent assay; inhibition, % at 8 µM; actives 55% (n = 10,000); AID 489028; in the data active means inhibition above about 40%
Full FLuc ctr: full-length luciferase inhibition in Mdm2/MdmX counter-screen. shares compounds with Mdm2-MdmX inh. SaOS-2 full-length luciferase counterscreen, luminescence. inhibition, % at 8 µM. actives 77% (n = 6,200). AID 504607;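 active means mean inhibition at 8 µM reaching about 37%, which flags the compound as non-specific, limit read from the data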;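 further: p53-null SaOS-2 cells with luciferase driven by a doxycycline-inducible promoter; compound on cells about two nights before reading with doxycycline added after day one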
* hit, by the source's call; . = no result shown.

SMILES	XBP1 UPR activ	UBC13 polyUb	UPR CHOP act	Apaf-1 inh	Mdm2-MdmX inh	Mdm2-MdmX conf	Full FLuc ctr
CN1CCC(=C2c3ccccc3C=Cc3ccccc32)CC1	-5	17	-1	15	46	.	.
CCc1ccc(-c2cc(C)no2)cc1S(=O)(=O)N1CCCN(Cc2ccc(F)cc2)C1	-1	0	0	20	68*	27	.
COc1cc(SC)ccc1C(=O)Nc1ccc(Br)cn1	-9	4	-5	24	60*	48*	126*
CCOc1ccccc1OCCCC(=O)N(CC)CC(=O)Nc1c(F)cccc1F	-3	4	1	1	-3	.	.
CC1CCCCC12NC(=O)N(CC(=O)c1ccc(Cl)s1)C2=O (configuration not stated)	-3	-4	0	4	21	.	.
CCCC(=O)NC(c1ccccc1OC)c1ccc2cccnc2c1O (configuration not stated)	6	-18	1	-7	77*	82*	50*
O=C(Nc1nc(-c2ccccn2)cs1)c1cc2ccccc2o1	-2	-27	3	11	52*	55*	53*
CCNC(=S)N1CCN(c2nc(CC)nc3sc4c(c23)CCCC4)CC1	-3	9	0	14	3	.	.
CCOc1ccc(N2C(=O)C3C(C2=O)C3(c2ccccc2)c2ccccc2)cc1 (configuration not stated)	2	8	0	16	12	.	.
COc1ccccc1-c1cc(C(=O)NC2CCN(C)CC2)c2ccc(Cl)c(C)c2n1	17	42	13	38	99*	68*	37*
O=C(NC(NCC1CCCO1)C(Cl)(Cl)Cl)c1cccc2ccccc12 (configuration not stated)	-4	1	-2	9	55*	29	.
CCN(CC)S(=O)(=O)c1ccc(NC(=O)Nc2cccc(C(F)(F)F)c2)cc1	7	-4	15	-10	94*	87*	35
O=C(NCc1ccc(F)cc1)c1cnn2ccccc12	-1	2	4	-1	7	.	.
O=[N+]([O-])c1cc(Cl)cc(/C=N/Nc2nc3ccccc3s2)c1O	-2	-54	1	3	80*	-1	.
O=C(c1ccco1)N1CCN(C(c2coc3ccc(Cl)cc3c2=O)c2nnnn2C2CCCC2)CC1 (configuration not stated)	-5	6	2	12	50*	3	.
CCOC(=O)c1ccc2ncc(C(=O)OCC)c(Nc3ccc(N4CCOCC4)cc3)c2c1	-1	-7	0	37	68*	55*	55*
O=C(Nc1ccc(OC(F)F)cc1)Nc1cccc(C(F)(F)F)c1	11	5	9	1	76*	93*	24
O=C(COC(=O)[C@H](Cc1ccccc1)NC(=O)c1ccco1)NCc1ccccc1	-1	11	-1	-1	11	.	.
CCO[C@H]1OC(C(=O)O)=C[C@@H](c2ccc3c(c2)OCO3)[C@@H]1CCCO	-1	-3	-3	-2	11	.	.
COC(=O)c1ccc(CNC(=O)COC(=O)Cc2ccsc2)cc1	5	0	2	-1	-27	.	.
Oc1[nH]c2c(Cl)cc(Cl)cc2c1N=NC(=S)NCC1CCCO1 (configuration not stated)	0	-43	19	2	98*	45*	50*
Cc1csc2sc(-c3ccnc(SCC(=O)NCc4ccccc4)n3)c(C)c12	6	-11	-2	6	56*	59*	86*
CC(NCCCOc1cccc2ccccc12)c1ccccc1 (configuration not stated)	1	18	1	24	58*	22	.
COc1cc(NC(=O)c2cc3ccccc3cc2O)c(OC)cc1Cl	13	11	10	18	100*	91*	42*
C#CCOCCOCCOCCNc1nc(N2CCN(C(=O)[C@H]([C@@H](C)O)n3cc(CCCCN)nn3)CC2)nc(N2CCN(C(=O)[C@H]([C@@H](C)CC)n3cc(CCCN=C(N)N)nn3)CC2)n1	1	30	-1	20	14	.	.
SMILES	XBP1 UPR activ	UBC13 polyUb	UPR CHOP act	Apaf-1 inh	Mdm2-MdmX inh	Mdm2-MdmX conf	Full FLuc ctr
CC[C@@H](C(=O)[C@@H](C)[C@@H](O)[C@H](C)CCc1ccc(C)c(O)c1C(=O)O)[C@H]1O[C@](CC)([C@H]2CC[C@](O)(CC)[C@H](C)O2)C[C@@H]1C	-3	-23	12	11	100*	71*	35
O=C(NC(Nc1nc2ccc([N+](=O)[O-])cc2s1)(C(F)(F)F)C(F)(F)F)c1cccnc1	0	-17	1	9	100*	94*	22
COc1ccc(Cl)cc1NC(=O)NCC1CCN(Cc2cc(C)ccc2C)CC1	-2	24	3	15	58*	36	.
CCC/C(=C1/c2ccccc2C(=O)N1c1ccccc1)c1ccc2[nH]ccc2c1	5	-5	2	19	59*	52*	45*
COC(=O)c1ccccc1NC(=O)CN1C(=O)c2ccccc2C1=O	0	-9	1	-7	15	.	.
CCn1c(=N)n(CC(=O)c2ccc(Br)s2)c2ccccc21	3	-12	1	13	-13	.	.
CC1C/C(=N/NC(=O)c2ccc(CSc3nc4ccccc4[nH]3)cc2)CC(C)(C)C1 (configuration not stated)	-2	-16	2	8	-25	.	.
CNC[C@H](CC1CCCCC1)NC[C@H](CO)NCC1(c2ccccc2)CC1	3	20	-1	5	86*	58*	45*
Cc1ccc(CNC(=O)C2CCN(S(=O)(=O)c3ccc4c(c3)CC(C)N4C(=O)C3CC3)CC2)cc1 (configuration not stated)	-6	-12	2	-1	13	.	.
CCc1ccc(NC(=O)CSC2=C(C#N)C(c3ccco3)C3=C(CCCC3=O)N2)cc1 (configuration not stated)	-5	0	-1	21	9	.	.
COc1cccc(/C=C/C(=O)c2ccc(NS(=O)(=O)c3ccc(C)cc3)cc2)c1	-6	-10	3	23	71*	15	.
CCCCc1nc2cc(C(=O)NCc3cc(C)n(C)n3)ccc2o1	-2	6	5	0	0	.	.
O=c1c2cc(NC(=S)NCCN3CCCCCC3)ccc2nc2n1CCCCC2	0	-4	-1	12	15	.	.
CCOc1ncccc1C(=O)OCC(=O)c1cc(OC)c(OC)c(OC)c1	-4	8	1	-24	-18	.	.
C=CCS(=O)(=O)c1nc2ccccc2s1	-10	1	32	-3	63*	38	42*
c1ccc(CNc2c(-c3cccc(SC4CCCCC4)c3)nc3ccccn23)cc1	-7	22	13	33	71*	-1	.
CCn1nc(C)c(C(=O)Nc2cc(Oc3ccc(Cl)cc3)cc([N+](=O)[O-])c2)c1C	0	4	-3	14	57*	45*	53*
COCCNC(=O)c1cc(-c2ccc(-c3ccccc3)cc2)nc2ccccc12	1	22	5	14	88*	84*	46*
O=C(COc1ccccc1-c1ccccc1)N/N=C/c1cccc2ccccc12	16	-5	-1	17	32	.	.
C/C(=N\NC(=O)c1nnn(-c2nonc2N)c1CN1CCc2ccccc21)c1ccccc1O	-1	-10	-2	6	69*	67*	31

Screening data (PubChem)
